Converted amounts (≈) assume the structure as drawn. The source made the active and inactive calls. No cut-off for these calls is given here.
Key:
Pseudomonas aeruginosa = experiment: Bacteriostatic activity against Pseudomonas aeruginosa ATCC 15442 after 20 hrs by broth microdilution method; format: functional; conditions: ATCC 15442, 20 h
Summary of the method: (§1)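 MIC by broth microdilution across 128 to 1 μg/mL in 96-well plates, 37 °C for at least 20 h. MIC is the lowest concentration with no visible growth.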

Staphylococcus aureus [1] = experiment: Bactericidal activity against methicillin-resistant Staphylococcus aureus USA500 NRS385 clinical isolate preincubated for 20 hrs followed by TSA plating and measured after 18 hrs; format: functional
Staphylococcus aureus [2] = experiment: Bacteriostatic activity against methicillin-resistant Staphylococcus aureus USA400 NRS123 clinical isolate after 20 hrs by broth microdilution method; format: functional; conditions: USA400 NRS123, 20 h
Summary of the method: (§2)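 Broth microdilution MIC over 128 to 1 μg/mL, run alongside methicillin, linezolid and vancomycin. MIC taken as the lowest concentration with no visible growth.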

Staphylococcus aureus [3] = experiment: Ratio of MIC for methicillin-resistant Staphylococcus aureus USA400 NRS123 measured after 10th to 14th passage to MIC for methicillin-resistant Staphylococcus aureus USA400 NRS123 measured prior 10th to 14th passage; format: functional
Summary of the method: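 MRSA USA400 (NRS123) passaged serially, once a day, over 14 passages in two weeks. Broth microdilution MIC of test agent and ciprofloxacin measured after each passage. A four-fold MIC shift taken as resistance.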

Klebsiella pneumoniae = experiment: Bacteriostatic activity against Klebsiella pneumoniae BAA 1706 after 20 hrs by broth microdilution method; format: functional; conditions: BAA 1706, 20 h; summary of the method: as §1
Staphylococcus aureus [4] = experiment: Bactericidal activity against methicillin-resistant Staphylococcus aureus USA400 NRS123 clinical isolate preincubated for 20 hrs followed by TSA plating and measured after 18 hrs; format: functional
Listeria monocytogenes = experiment: Bacteriostatic activity against Listeria monocytogenes ATCC 19115 after 20 hrs by broth microdilution method; format: functional; conditions: ATCC 19115, 20 h; summary of the method: as §1
Staphylococcus aureus [5] = experiment: Bacteriostatic activity against methicillin-resistant Staphylococcus aureus USA400 NRS123 measured over 14 days by broth microdilution method
Enterococcus faecium [6] = experiment: Bactericidal activity against vancomycin-resistant Enterococcus faecium ATCC 700221 clinical isolate preincubated for 20 hrs followed by TSA plating and measured after 18 hrs; format: functional
Summary of the method: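 MBC: 4 μL from wells with no growth in the MIC plate (Brain Heart Infusion broth, 37 °C, at least 20 h) spotted onto Tryptic Soy Agar. Read after at least 18 h at 37 °C.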

Staphylococcus aureus [7] = experiment: Bacteriostatic activity against vancomycin-intermediate Staphylococcus aureus NRS1 clinical isolate after 20 hrs by broth microdilution method; format: functional; conditions: NRS1, 20 h; summary of the method: as §2
Enterococcus faecalis [8] = experiment: Potency index, ratio of vancomycin MIC to test compound MIC for vancomycin-resistant Enterococcus faecalis ATCC 51575
Staphylococcus aureus [9] = experiment: Bacteriostatic activity against methicillin-resistant Staphylococcus aureus NRS119 clinical isolate after 20 hrs by broth microdilution method; format: functional; conditions: NRS119, 20 h; summary of the method: as §2
Staphylococcus aureus [10] = experiment: Antibacterial activity against methicillin-resistant Staphylococcus aureus USA300 at 12 ug/ml preincubated for 24 hrs followed by agar plating and measured after 18 to 20 hrs by time-kill assay relative to control; format: functional
Staphylococcus aureus [11] = experiment: Bacteriostatic activity against methicillin-resistant Staphylococcus aureus USA800 NRS387 clinical isolate after 20 hrs by broth microdilution method; format: functional; conditions: USA800 NRS387, 20 h; summary of the method: as §2
Staphylococcus aureus [12] = experiment: Bacteriostatic activity against methicillin-resistant Staphylococcus aureus ATCC 33592 after 20 hrs by broth microdilution method; format: functional; conditions: ATCC 33592, 20 h; summary of the method: as §2
Enterococcus faecium [13] = experiment: Bacteriostatic activity against vancomycin-resistant Enterococcus faecium ATCC 700221 clinical isolate after 20 hrs by broth microdilution method; format: functional; conditions: ATCC 700221, 20 h
Summary of the method: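 Broth microdilution MIC over 128 to 1 μg/mL in Brain Heart Infusion broth, 37 °C for at least 20 h. MIC taken as the lowest concentration with no visible growth.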

Staphylococcus aureus [14] = experiment: Bacteriostatic activity against methicillin-resistant Staphylococcus aureus USA500 NRS385 clinical isolate after 20 hrs by broth microdilution method; format: functional; conditions: USA500 NRS385, 20 h; summary of the method: as §2
Enterococcus faecalis [15] = experiment: Bacteriostatic activity against vancomycin-resistant Enterococcus faecalis ATCC 51575 after 20 hrs by broth microdilution method; format: functional; conditions: ATCC 51575, 20 h; summary of the method: as §2
Staphylococcus aureus [16] = experiment: Antibacterial activity against Staphylococcus aureus assessed as growth inhibition at 16 ug/ml after 24 hrs; format: functional, organism-based
Summary of the method: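 S. aureus grown in Mueller Hinton Broth to early exponential phase, then exposed to compound (16 μg/mL; DMSO stocks 10 mg/mL) or DMSO in duplicate, 37 °C for 24 h. OD600 read; percent normalized OD600 = (X − media blank)/(DMSO control − media blank) × 100.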

Escherichia coli [17] = experiment: Bacteriostatic activity against Escherichia coli BW25113 after 20 hrs by broth microdilution method; format: functional; conditions: BW25113, 20 h; summary of the method: as §1
J774 = experiment: Cytotoxicity against mouse J774 cells assessed as decrease in cell viability up to 128 ug/ml after 24 hrs by MTS assay; format: cell-based; conditions: j774, 24 h
Acinetobacter baumannii = experiment: Bacteriostatic activity against Acinetobacter baumannii ATCC 19606 after 20 hrs by broth microdilution method; format: functional; conditions: ATCC 19606 = CIP 70.34 = JCM 6841, 20 h; summary of the method: as §1
Staphylococcus aureus [18] = experiment: Antibacterial activity against methicillin-resistant Staphylococcus aureus USA300 in BALB/c mouse wound infection model assessed as reduction in bacterial burden in wound at 2% administered topically bid for 5 days relative to control; format: functional; set-up: scale not given: the % may be the effect or the level left
Summary of the method: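 Female BALB/c mice, eight weeks old, n = 5 per group, injected intradermally with 40 μL of 1.32×10^9 CFU/mL MRSA USA300. Once an abscess or open wound formed, it was treated topically twice daily for five days with 2% agent in petroleum jelly, with vehicle as control. Wound tissue excised 12 h after the last dose, homogenized in PBS, diluted and plated on mannitol salt agar for 16 h or more at 37 °C. CFU reduction calculated against vehicle.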

[19] = Ratio of non toxic concentration for mouse J774 cells to MIC for methicillin-resistant Staphylococcus aureus ATCC 33592; format: toxicity
Staphylococcus aureus [20] = experiment: Potency index, ratio of methicillin MIC to test compound MIC for methicillin-resistant Staphylococcus aureus ATCC 33592; format: functional
Staphylococcus aureus [21] = experiment: Bactericidal activity against methicillin-resistant Staphylococcus aureus USA300 NRS384 clinical isolate preincubated for 20 hrs followed by TSA plating and measured after 18 hrs; format: functional
Staphylococcus aureus [22] = experiment: Bacteriostatic activity against Staphylococcus aureus ATCC 25923 after 20 hrs by broth microdilution method; format: functional; conditions: ATCC 25923, 20 h; summary of the method: as §2
Staphylococcus aureus [23] = experiment: Bactericidal activity against vancomycin-intermediate Staphylococcus aureus NRS1 clinical isolate preincubated for 20 hrs followed by TSA plating and measured after 18 hrs; format: functional
Staphylococcus aureus [24] = experiment: Bacteriostatic activity against methicillin-resistant Staphylococcus aureus USA700 NRS386 clinical isolate after 20 hrs by broth microdilution method; format: functional; conditions: USA700 NRS386, 20 h; summary of the method: as §2
Enterococcus faecalis [25] = experiment: Bacteriostatic activity against Enterococcus faecalis ATCC 29212 after 20 hrs by broth microdilution method; format: functional; conditions: ATCC 29212, 20 h; summary of the method: as §2
Staphylococcus aureus [26] = experiment: Bacteriostatic activity against vancomycin-resistant Staphylococcus aureus VRS12 clinical isolate after 20 hrs by broth microdilution method; format: functional; conditions: VRS12, 20 h; summary of the method: as §2
Escherichia coli [27] = experiment: Bacteriostatic activity against AcrAB-tolC deficient Escherichia coli JW5503-1 after 20 hrs by broth microdilution method; format: functional; conditions: JW5503-1, 20 h; summary of the method: as §1
Staphylococcus aureus [28] = experiment: Bactericidal activity against methicillin-resistant Staphylococcus aureus USA800 NRS387 clinical isolate preincubated for 20 hrs followed by TSA plating and measured after 18 hrs; format: functional
Staphylococcus aureus [29] = experiment: Bacteriostatic activity against methicillin-resistant Staphylococcus aureus USA300 NRS384 clinical isolate after 20 hrs by broth microdilution method; format: functional; conditions: USA300 NRS384, 20 h; summary of the method: as §2
Staphylococcus aureus [30] = experiment: Bactericidal activity against methicillin-resistant Staphylococcus aureus USA700 NRS386 clinical isolate preincubated for 20 hrs followed by TSA plating and measured after 18 hrs; format: functional
Caco-2 = experiment: Cytotoxicity against human Caco2 cells assessed as decrease in cell viability up to 128 ug/ml after 24 hrs by MTS assay; format: cell-based; conditions: caco-2, 24 h
Summary of the method: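 Caco-2 cells were grown in DMEM with 20% FBS, 1X non-essential amino acids and penicillin-streptomycin at 37 °C, 5% CO2. Viability is % of DMSO-treated cells.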

Staphylococcus aureus [31] = experiment: Bactericidal activity against vancomycin-resistant Staphylococcus aureus VRS12 clinical isolate preincubated for 20 hrs followed by TSA plating and measured after 18 hrs; format: functional
Staphylococcus aureus [32] = experiment: Bactericidal activity against methicillin-resistant Staphylococcus aureus NRS119 clinical isolate preincubated for 20 hrs followed by TSA plating and measured after 18 hrs; format: functional
[33] = Ratio of non toxic concentration for human Caco2 cells to MIC for methicillin-resistant Staphylococcus aureus ATCC 33592; format: toxicity; conditions: Caco-2 cells
Staphylococcus aureus [34] = experiment: Antibacterial activity against methicillin-resistant Staphylococcus aureus USA300 at 6 ug/ml preincubated up to12 hrs followed by agar plating and measured after 18 to 20 hrs by time-kill assay; format: functional, organism-based

Structure (SMILES)	MBC (Staphylococcus aureus [1])	MIC (Staphylococcus aureus [2])	MBC (Staphylococcus aureus [4])	MIC (Listeria monocytogenes)	MBC (Enterococcus faecium [6])	MIC (Staphylococcus aureus [9])	MIC (Staphylococcus aureus [12])	MIC (Enterococcus faecium [13])	MIC (Staphylococcus aureus [14])	MIC (Enterococcus faecalis [15])	MBC (Staphylococcus aureus [21])	MIC (Staphylococcus aureus [22])	MBC (Staphylococcus aureus [23])	MIC (Staphylococcus aureus [24])	MIC (Enterococcus faecalis [25])	MIC (Staphylococcus aureus [26])	MBC (Staphylococcus aureus [28])	MIC (Staphylococcus aureus [29])	MBC (Staphylococcus aureus [30])	MBC (Staphylococcus aureus [31])	other results
C[C@@H]1C[C@H](C)CN(S(=O)(=O)c2ccc(C(=O)Nc3nnc(-c4cccs4)o3)cc2)C1 (mixture of isomers)	> 128 µg/mL	2 µg/mL	> 128 µg/mL	4 µg/mL	128 µg/mL	2 µg/mL	2 to 4 µg/mL	2 µg/mL	2 µg/mL	4 µg/mL	> 128 µg/mL	2 to 4 µg/mL	> 128 µg/mL	2 µg/mL	4 µg/mL	2 µg/mL	> 128 µg/mL	2 µg/mL	> 128 µg/mL	> 128 µg/mL	MIC (Pseudomonas aeruginosa): > 128 µg/mL; Ratio (Staphylococcus aureus [3]): 1; MIC (Klebsiella pneumoniae): > 128 µg/mL; Activity (Staphylococcus aureus [5]): Active; MIC (Staphylococcus aureus [7]): 2 µg/mL; Ratio (Enterococcus faecalis [8]): >32; Activity (Staphylococcus aureus [10]): 2.01 deltalog10CFU/ml; MIC (Staphylococcus aureus [11]): 2 µg/mL; growth inhibition (GI) (Staphylococcus aureus [16]): Active; MIC (Escherichia coli [17]): > 128 µg/mL; Activity (J774): Non-Toxic; MIC (Acinetobacter baumannii): 128 µg/mL; Activity (Staphylococcus aureus [18]): 72.41%; selectivity ratio [19]: 63; Ratio (Staphylococcus aureus [20]): > 64; MIC (Escherichia coli [27]): 2 µg/mL; Activity (Caco-2): Non-Toxic; MBC (Staphylococcus aureus [32]): > 128 µg/mL; selectivity ratio [33]: 63
CN[C@H](CC(C)C)C(=O)N[C@H]1C(=O)N[C@@H](CC(N)=O)C(=O)N[C@H]2C(=O)N[C@H]3C(=O)N[C@H](C(=O)N[C@H](C(=O)O)c4cc(O)cc(O)c4-c4cc3ccc4O)[C@H](O)c3ccc(c(Cl)c3)Oc3cc2cc(c3O[C@@H]2O[C@H](CO)[C@@H](O)[C@H](O)[C@H]2O[C@H]2C[C@](C)(N)[C@H](O)[C@H](C)O2)Oc2ccc(cc2Cl)[C@H]1O [VANCOMYCIN]	2 µg/mL (≈ 1.38 µM)	≤ 1 µg/mL	≤ 1 µg/mL	1 µg/mL (≈ 0.69 µM)	> 128 µg/mL	≤ 1 µg/mL	1 to 2 µg/mL (≈ 0.69 to 1.38 µM)	> 128 µg/mL	≤ 1 µg/mL	> 128 µg/mL	≤ 1 µg/mL	1 to 2 µg/mL (≈ 0.69 to 1.38 µM)	4 µg/mL (≈ 2.76 µM)	≤ 1 µg/mL	2 µg/mL (≈ 1.38 µM)	> 128 µg/mL	2 µg/mL (≈ 1.38 µM)	≤ 1 µg/mL	≤ 1 µg/mL	> 128 µg/mL	Activity (Staphylococcus aureus [34]): Active; MBC (Staphylococcus aureus [32]): ≤ 1 µg/mL

Source: ChEMBL document CHEMBL4152323, “N-(1,3,4-oxadiazol-2-yl)benzamide analogs, bacteriostatic agents against methicillin- and vancomycin-resistant bacteria” (Eur J Med Chem, 2018)
